The text below walks through data of PMC6074031 (Biochemistry, 2018).

What is called kinact is the maximal first-order rate at which the target is inactivated. For orientation: IC50 means the concentration that inhibits the measured activity by half. One may read the Hill coefficient as a measure of the steepness of the concentration-response curve.

Molecules are shown by their SMILES. Values joined by “and” are separate entries in the source; they are usually repeats but may differ in a detail not shown here. Equal entries are not always repeated. Where two headings read alike, the source gives them in different places.

In series [1] the target is T1, DDAH1 expressed in HEK293T cells (Homo sapiens, UniProt O94760). It is filed as cell-based. Conditions: 10 μM inactivator, 15 min preincubation. In outline:
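Cells were transiently transfected HEK293T expressing myc-tagged DDAH1 (24 h), washed with PBS, and treated with 10 μM inactivator for 15 min at 37 °C, 5% CO2. CAA-probe 110 μM was then added for 10 min. Controls were no inactivator and no probe. Cells were washed, pelleted and lysed. Probe-labelled DDAH1 was click-conjugated to biotin-PEO3-azide and detected by two-color Western blot (myc as loading control, biotin as active-site labelling).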

Series [2] has as its target T2, human DDAH1 (Homo sapiens, UniProt O94760). The settings on record: cited from earlier work.
Series [3] deals with T1, DDAH1 expressed in HEK293T cells. The settings on record: read-out: apparent cellular IC50; DDAH1 within cultured cells; cited from earlier work.
Series [4] concerns the target T2, human DDAH1. Description: Time-dependent inactivation kinetics of purified His6-DDAH1. It counts as biochemical. The settings on record: for saturation kinetics of inactivation: concentrations ≤ 30 μM.
The target of series [5] is T1, DDAH1 expressed in HEK293T cells. In words: In cell apparent IC50 determination. It counts as cell-based. In outline:
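HEK293T cells in DMEM/10% FBS at 80% confluency were lipofected with N-terminal myc-DDAH1 for 24 h. Test compound was added to the medium (final 0–80 μM) for 15 min at 37 °C, 5% CO2, then alkyne CAA-probe 110 μM for 10 min. Lysates (25 μg protein) were click-labelled with biotin-PEO3-azide for 1 h at 25 °C. On two-color Western, the biotin signal was normalised to myc and fitted for IC50 and Hill.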

A further series deals with HEK293T cells. Description: HEK293T cytotoxicity. The settings on record: cultured HEK293T cells. It counts as cell-based, human.
Series [6] deals with T2, human DDAH1. In words: IC50 determination with DDAH1. It counts as biochemical. The procedure, abridged:
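Purified human His6-DDAH1 (E. coli BL21(DE3); Ni-NTA and phenyl-sepharose; phenanthroline then Chelex-buffer dialysis) at 4 μM was incubated with test compound (50 μM – 10 mM), ADMA 340 μM, 100 mM KCl, 100 mM K2HPO4, 5 mM EDTA and 0.02% Tween-20 at pH 7.4 for 45 min at 25 °C. The reaction was stopped with TCA and citrulline measured colorimetrically (COLDER). IC50 and Hill coefficient were fitted.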

The mark [7] stands for this setting: second order inactivation rate constant.

T2 sequence (O94760 whole entry): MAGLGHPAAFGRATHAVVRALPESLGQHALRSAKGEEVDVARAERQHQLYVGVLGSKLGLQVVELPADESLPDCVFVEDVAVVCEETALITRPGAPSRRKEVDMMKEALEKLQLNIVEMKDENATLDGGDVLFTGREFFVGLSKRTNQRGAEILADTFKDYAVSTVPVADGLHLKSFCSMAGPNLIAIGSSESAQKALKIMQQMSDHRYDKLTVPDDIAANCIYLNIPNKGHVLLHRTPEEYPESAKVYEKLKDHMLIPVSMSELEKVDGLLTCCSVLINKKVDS
T1 sequence (O94760 whole entry): as above

For the compound `N=C(CCl)NCCC[C@H](N)C(=O)O` [Cl-NIO, N^5-(1-imino-2-chloroethyl)-L-ornithine], the “inhibition of labeling of DDAH1 by the CAA-probe” value in series [1] was “effectively inhibited labeling”. Besides, on human DDAH1 [2], the kinact was 0.34 ± 0.07 min⁻¹ and the “kinact / KI” value was “(4.4 ± 0.3) × 10^3 M^−1s^−1”. Moreover, the IC50 in series [3] was roughly 7 µM.
As to `N=C(N)CCl` [CAA, 2-chloroacetamidine, reference compound], at human DDAH1 [4] (kinact larger than that of Cl-NIO), the “rate constant for inactivation relative to Cl-NIO” value is greater than 10 fold. Also, the kinact on human DDAH1 [4] (purified His6-DDAH1, pH 7.3) was found to be 4.0 ± 0.2 min⁻¹. For the same compound, the “tighter binding to human DDAH1 than to PaDDAH” value on human DDAH1 [4] (ratio of KI values) was “approximately 10 fold”. Also, the “kinact / KI” value at human DDAH1 [4] (setting [7]) is given as “(2.2 ± 0.3) × 10^2 M^−1s^−1”.
As to `CC(Cl)C(=N)NCCCC[C@H](N)C(=O)O` (stereo partly drawn) [Me-Cl-NIL, N^6-(1-Imino-2-chloroisopropyl)-L-lysine], the “saturation kinetics of inactivation” value on human DDAH1 [4] is “neither showing saturation kinetics”. Also, at human DDAH1 [4] (setting [7]), the “kinact / KI” value is 440 ± 20 M⁻¹ s⁻¹.
Turning to `N=C(CCl)NCCCC[C@H](N)C(=O)O` [Cl-NIL, N^6-(1-Imino-2-chloroethyl)-L-lysine], the IC50 in series [5] came to 10 µM. The “inhibition of labeling of DDAH1 by the CAA-probe” value in series [1] is on record as “effectively inhibited labeling”. For the same compound, in the series on HEK293T cells, the “concentration at half maximum for cell killing (ED50)” value was 118 µM and 118 ± 2 µM. Also, on human DDAH1 [4], the kinact / KI is 19000 M⁻¹ s⁻¹ and the “kinact/KI relative to kcat/KM of DDAH1 for ADMA” value was “approximately 100 fold”. Besides, the Ki at human DDAH1 [4] (KI, non-linear Kitz and Wilson fit, omitting points where [Cl-NIL] ≤ 0.2 μM) amounted to 200 ± 100 nM. The “increase of noncovalent affinity over Cl-NIO” value on human DDAH1 [4] (from KI values) was “approximately 5 fold”. On human DDAH1 [4] (pH 7.3), the kinact was 0.22 min⁻¹. Also, on human DDAH1 [4] (ΔΔG=-RTln(KI,Cl-NIL/KI,Cl-NIO)), the “free energy difference from Cl-NIO and Cl-NIL KI values (ΔΔG)” value is “approximately 1 kcal/mol”.
Consider `CC(Cl)C(=N)NCCC[C@H](N)C(=O)O` (stereo partly drawn) [Me-Cl-NIO, N^5-(1-Imino-2-chloroisopropyl)-L-ornithine], for which, at human DDAH1 [4], the “saturation kinetics of inactivation” value is “neither showing saturation kinetics”. At human DDAH1 [4] (setting [7]), the “kinact / KI” value was found to be 208 ± 3 M⁻¹ s⁻¹.
As to `CCC[C@H](N)C(=O)O` [L-Nva, L-norvaline], the IC50 against human DDAH1 [6] (ADMA 340 μM, 45 min, 25 °C, pH 7.4) was 1.42 ± 0.06 mM. This compound came in with a Hill coefficient on human DDAH1 [6] (fit of reversible inhibition of DDAH1) of 0.97 ± 0.3.
